ChEMBL document CHEMBL4406880, “Design, synthesis, and bioactivity of dihydropyrimidine derivatives as kinesin spindle protein inhibitors” (Bioorg Med Chem, 2019)

Legend:
Assay type in all cases: functional
[1] = system: NCI-H226; assay: Growth inhibition of human NCI-H226 cells incubated for 48 hrs by sulforhodamine B assay; conditions: NCI-H226, 48 h
Outline: (§1)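 NCI-60 five-dose SRB assay in RPMI 1640 with 5% FBS, 37 °C, 5% CO2. Compound given at five tenfold dilutions, 0.01–100 µM, for 48 h. Adherent cells fixed with TCA, suspension cells with 16% final TCA. Bound SRB read at 515 nm and growth calculated against time-zero and untreated controls. GI50 taken from dose–response curves as the concentration giving a 50% decrease in net cell growth.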

[2] = system: NCI-H522; assay: Growth inhibition of human NCI-H522 cells incubated for 48 hrs by sulforhodamine B assay; conditions: NCI-H522, 48 h; outline: as §1
[3] = system: HCC 2998; assay: Growth inhibition of human HCC2998 cells incubated for 48 hrs by sulforhodamine B assay; conditions: HCC 2998, 48 h
Outline: (§2)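 NCI-60 five-dose mode: five tenfold dilutions (0.01, 0.1, 1, 10, 100 µM) are applied for 48 h to cells in RPMI 1640 with 5% FBS at 37 °C. Endpoint is TCA fixation with sulforhodamine B read at 515 nm. % growth comes from the 0 h and control absorbances. GI50 is the concentration giving a 50% reduction in net cell growth.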

[4] = system: SF-268; assay: Growth inhibition of human SF268 cells incubated for 48 hrs by sulforhodamine B assay; conditions: SF-268, 48 h
Outline: (§3)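 NCI-60 five-dose SRB assay. Cells were exposed for 48 h to tenfold dilutions of 0.01, 0.1, 1, 10 and 100 µM, in RPMI 1640 with 5% FBS. Plates fixed with TCA at the time of drug addition served as the time-zero reference. GI50 is the concentration giving a 50% reduction in net growth. TGI is total growth inhibition. LC50 is a net 50% loss of the initial cells.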

[5] = system: SNB-19; assay: Growth inhibition of human SNB19 cells incubated for 48 hrs by sulforhodamine B assay; conditions: SNB-19, 48 h; outline: as §3
[6] = system: LOX IMVI; assay: Growth inhibition of human LOXIMVI cells incubated for 48 hrs by sulforhodamine B assay; outline: as §1
[7] = system: CAKI-1; assay: Growth inhibition of human Caki1 cells incubated for 48 hrs by sulforhodamine B assay; conditions: CAKI-1, 48 h; outline: as §2
[8] = system: IGROV-1; assay: Growth inhibition of human IGROV1 cells assessed as cell viability at 100 uM incubated for 48 hrs by sulforhodamine B assay; conditions: IGROV-1, 48 h, read-out: Activity
[9] = system: NCI-H322M; assay: Growth inhibition of human NCI-H322M cells assessed as cell viability at 100 uM incubated for 48 hrs by sulforhodamine B assay; conditions: read-out: Activity
[10] = system: EKVX; assay: Growth inhibition of human EKVX cells assessed as cell viability at 100 uM incubated for 48 hrs by sulforhodamine B assay; conditions: read-out: Activity
[11] = system: SK-MEL-2; assay: Growth inhibition of human SK-MEL-2 cells assessed as cell viability at 1 uM incubated for 48 hrs by sulforhodamine B assay; conditions: SK-MEL-2, 48 h, read-out: Activity
[12] = system: SF-539; assay: Growth inhibition of human SF539 cells assessed as cell viability at 1 uM incubated for 48 hrs by sulforhodamine B assay; conditions: SF-539, 48 h, read-out: Activity
[13] = system: SF-295; assay: Growth inhibition of human SF295 cells assessed as cell viability at 1 uM incubated for 48 hrs by sulforhodamine B assay; conditions: SF-295, 48 h, read-out: Activity
[14] = system: SF-268; assay: Growth inhibition of human SF268 cells assessed as cell viability at 1 uM incubated for 48 hrs by sulforhodamine B assay; conditions: SF-268, 48 h, read-out: Activity
[15] = system: SW-620; assay: Growth inhibition of human SW620 cells assessed as cell viability at 1 uM incubated for 48 hrs by sulforhodamine B assay; conditions: SW-620, 48 h, read-out: Activity
[16] = system: SK-MEL-2; assay: Growth inhibition of human SK-MEL-2 cells assessed as cell viability at 0.1 uM incubated for 48 hrs by sulforhodamine B assay; conditions: SK-MEL-2, 48 h, read-out: Activity
[17] = system: LOX IMVI; assay: Growth inhibition of human LOXIMVI cells assessed as cell viability at 0.1 uM incubated for 48 hrs by sulforhodamine B assay; conditions: read-out: Activity
[18] = system: SF-295; assay: Growth inhibition of human SF295 cells assessed as cell viability at 0.1 uM incubated for 48 hrs by sulforhodamine B assay; conditions: SF-295, 48 h, read-out: Activity
[19] = system: NCI-H226; assay: Growth inhibition of human NCI-H226 cells assessed as cell viability at 0.1 uM incubated for 48 hrs by sulforhodamine B assay; conditions: NCI-H226, 48 h, read-out: Activity
[20] = system: HOP-92; assay: Growth inhibition of human HOP92 cells assessed as cell viability at 0.1 uM incubated for 48 hrs by sulforhodamine B assay; conditions: HOP-92, 48 h, read-out: Activity
[21] = system: K562; assay: Growth inhibition of human K562 cells assessed as cell viability at 0.1 uM incubated for 48 hrs by sulforhodamine B assay; conditions: K562, 48 h, read-out: Activity
[22] = system: NCI-H322M; assay: Growth inhibition of human NCI-H322M cells assessed as cell viability at 0.001 uM incubated for 48 hrs by sulforhodamine B assay relative to control; conditions: read-out: Activity
[23] = system: CCRF-CEM; assay: Growth inhibition of human CCRF-CEM cells assessed as cell viability at 0.001 uM incubated for 48 hrs by sulforhodamine B assay relative to control; conditions: read-out: Activity
[24] = system: RXF 393; assay: Growth inhibition of human RXF393 cells assessed as cell viability at 100 uM incubated for 48 hrs by sulforhodamine B assay; conditions: RXF 393, 48 h, read-out: Activity
[25] = system: UO-31; assay: Growth inhibition of human UO31 cells assessed as cell viability at 100 uM incubated for 48 hrs by sulforhodamine B assay; conditions: UO-31, 48 h, read-out: Activity
[26] = read-out: LC50 (the source's name)
[27] = read-out: pLC50 (the source's name) (converted)

SMILES: CC1=C(C(=O)OCc2ccccc2)C(c2ccc3c(c2)OCO3)n2c(nc3ccccc32)N1 (racemic)
- GI50 ([1]; read-out: GI50): > 100 µM
- LC50 (concentration killing 50% of starting cells) ([1]; read-out: LC50): > 100 µM
- TGI ([1]; read-out: TGI): > 100 µM
- GI50 ([1]; read-out: pGI50 (converted)): > 100 µM
- LC50 (concentration killing 50% of starting cells) ([1]; read-out: pLC50 (converted)): > 100 µM
- TGI ([1]; read-out: pTGI): > 100 µM
- GI50 ([2]; read-out: GI50): 0.14 µM
- CC50 [2, 26]: > 100 µM
- TGI ([2]; read-out: TGI): 33.2 µM
- GI50 ([2]; read-out: pGI50 (converted)): 0.135 µM
- CC50 [2, 27]: > 100 µM
- TGI ([2]; read-out: pTGI (converted)): 33.1 µM
- GI50 ([3]; read-out: GI50): 11 µM
- LC50 ([3]; read-out: LC50): > 100 µM
- TGI ([3]; read-out: TGI): > 100 µM
- GI50 ([3]; read-out: pGI50 (converted)): 11 µM
- LC50 ([3]; read-out: pLC50 (converted)): > 100 µM
- TGI ([3]; read-out: pTGI): > 100 µM
- GI50 ([4]; read-out: GI50): 0.51 µM
- LC50 ([4]; read-out: LC50): > 100 µM
- TGI ([4]; read-out: TGI): > 100 µM
- GI50 ([4]; read-out: pGI50 (converted)): 0.513 µM
- LC50 ([4]; read-out: pLC50 (converted)): > 100 µM
- TGI ([4]; read-out: pTGI): > 100 µM
- GI50 ([5]; read-out: GI50): 0.56 µM
- CC50 [5, 26]: > 100 µM
- TGI ([5]; read-out: TGI): > 100 µM
- GI50 ([5]; read-out: pGI50 (converted)): 0.562 µM
- CC50 [5, 27]: > 100 µM
- TGI ([5]; read-out: pTGI): > 100 µM
- GI50 ([6]; read-out: GI50): 0.55 µM
- LC50 ([6]; read-out: LC50): > 100 µM
- TGI ([6]; read-out: TGI): > 100 µM
- GI50 ([6]; read-out: pGI50 (converted)): 0.55 µM
- LC50 ([6]; read-out: pLC50 (converted)): > 100 µM
- TGI ([6]; read-out: pTGI): > 100 µM
- GI50 ([7]; read-out: GI50): 0.28 µM
- CC50 [7, 26]: > 100 µM
- TGI ([7]; read-out: TGI): > 100 µM
- GI50 ([7]; read-out: pGI50 (converted)): 0.282 µM
- CC50 [7, 27]: > 100 µM
- TGI ([7]; read-out: pTGI): > 100 µM
- viability at 100 µM [8]: 29%
- viability at 100 µM [9]: 50%
- viability at 100 µM [10]: 29%
- viability at 1 µM [11]: 52%
- viability at 1 µM [12]: 13%
- viability at 1 µM [13]: 16%
- viability at 1 µM [14]: 32%
- viability at 1 µM [15]: 23%
- viability at 0.1 µM [16]: 101%
- viability at 0.1 µM [17]: 93%
- viability at 0.1 µM [18]: 87%
- viability at 0.1 µM [19]: 97%
- viability at 0.1 µM [20]: 70%
- viability at 0.1 µM [21]: 82%
- viability at 0.001 µM [22]: 96%
- viability at 0.001 µM [23]: 101%
- viability at 100 µM [24]: 15%
- viability at 100 µM [25]: -7%
